In assay [1] the target is T1, Sodium- and chloride-dependent betaine transporter (Homo sapiens, UniProt P48065). The experiment in a line: Inhibition of human BGT1/human GAT3 chimera C expresses in tsA201 cells assessed as reduction in [3H]GABA uptake after 3 mins by scintillation counting method. In kind it is cell-based. The method in brief: (§1)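 BGT1/GAT3 chimeric constructs transiently expressed in tsA201 cells. After about 24 h, cells were washed in HEPES-buffered HBSS (1 mM CaCl2, 1 mM MgCl2, pH 7.4). IC50 came from variable-slope sigmoidal regression. Triplicates, at least two independent experiments.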

Assay [2] has as its target Sodium- and chloride-dependent betaine transporter (Homo sapiens, UniProt P48065, S345A). Nature of the assay: Inhibition of human BGT1 S345A mutant expressed in tsA201 cells assessed as reduction in [3H]GABA uptake after 3 mins by scintillation counting method. Format: cell-based. The method in brief: (§2)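 Site-directed mutant transporters transiently transfected (PolyFect) into tsA201 cells, plated and used about 24 h later. Cells were washed with HBSS containing 20 mM HEPES, 1 mM CaCl2 and 1 mM MgCl2, pH 7.4. IC50 was taken from variable-slope sigmoidal fits. Triplicates, at least three independent experiments.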

Assay [3] has as its target Sodium- and chloride-dependent betaine transporter (Homo sapiens, UniProt P48065, S381A). The experiment in a line: Inhibition of human BGT1 S381A mutant expressed in tsA201 cells assessed as reduction in [3H]GABA uptake after 3 mins by scintillation counting method. In kind it is cell-based. The method in brief: as §2
Assay [4] concerns the target Sodium- and chloride-dependent betaine transporter (Homo sapiens, UniProt P48065, Q378P). The experiment in a line: Inhibition of human BGT1 Q378P mutant expressed in tsA201 cells assessed as reduction in [3H]GABA uptake after 3 mins by scintillation counting method. Format: cell-based. The method in brief:
as §2

Assay [5] deals with Sodium- and chloride-dependent betaine transporter (Homo sapiens, UniProt P48065, F295Y). The experiment in a line: Inhibition of human BGT1 F295Y mutant expressed in tsA201 cells assessed as reduction in [3H]GABA uptake after 3 mins by scintillation counting method. In kind it is cell-based. The gist of the method: as §2
Assay [6] has as its target Sodium- and chloride-dependent betaine transporter (Homo sapiens, UniProt P48065, Q346Y). The experiment in a line: Inhibition of human BGT1 Q346Y mutant expressed in tsA201 cells assessed as reduction in [3H]GABA uptake after 3 mins by scintillation counting method. Format: cell-based. The gist of the method:
as §2

In assay [7] the target is Sodium- and chloride-dependent betaine transporter (Homo sapiens, UniProt P48065, V337I). The experiment in a line: Inhibition of human BGT1 V337I mutant expressed in tsA201 cells assessed as reduction in [3H]GABA uptake after 3 mins by scintillation counting method. Format: cell-based. The gist of the method:
as §2

The target of assay [8] is Sodium- and chloride-dependent betaine transporter (Homo sapiens, UniProt P48065, A328G). Nature of the assay: Inhibition of human BGT1 A328G mutant expressed in tsA201 cells assessed as reduction in [3H]GABA uptake after 3 mins by scintillation counting method. In kind it is cell-based. The gist of the method:
as §2

For assay [9], the target named is Sodium- and chloride-dependent betaine transporter (Homo sapiens, UniProt P48065, F324C). Nature of the assay: Inhibition of human BGT1 F324C mutant expressed in tsA201 cells assessed as reduction in [3H]GABA uptake after 3 mins by scintillation counting method. Format: cell-based. The method in brief:
as §2

Assay [10] has as its target Sodium- and chloride-dependent betaine transporter (Homo sapiens, UniProt P48065, K310N). Nature of the assay: Inhibition of human BGT1 K310N mutant expressed in tsA201 cells assessed as reduction in [3H]GABA uptake after 3 mins by scintillation counting method. In kind it is cell-based. The gist of the method:
as §2

Assay [11] addresses Sodium- and chloride-dependent betaine transporter (Homo sapiens, UniProt P48065, I386M). Nature of the assay: Inhibition of human BGT1 I386M mutant expressed in tsA201 cells assessed as reduction in [3H]GABA uptake after 3 mins by scintillation counting method. In kind it is cell-based. The method in brief: as §2
The target in assay [12] is T1, Sodium- and chloride-dependent betaine transporter. The experiment in a line: Inhibition of human BGT1/human GAT3 chimera D expresses in tsA201 cells assessed as reduction in [3H]GABA uptake after 3 mins by scintillation counting method. Format: cell-based. The method in brief:
as §1

Assay [13] has as its target Sodium- and chloride-dependent betaine transporter (Homo sapiens, UniProt P48065, A321M). Nature of the assay: Inhibition of human BGT1 A321M mutant expressed in tsA201 cells assessed as reduction in [3H]GABA uptake after 3 mins by scintillation counting method. Format: cell-based. The gist of the method:
as §2

The target in assay [14] is Sodium- and chloride-dependent betaine transporter (Homo sapiens, UniProt P48065, I340V). The experiment in a line: Inhibition of human BGT1 I340V mutant expressed in tsA201 cells assessed as reduction in [3H]GABA uptake after 3 mins by scintillation counting method. In kind it is cell-based. The gist of the method: as §2
The target in assay [15] is 5-hydroxytryptamine receptor 1D (Homo sapiens) (UniProt P28221). The experiment in a line: Displacement of [3H]GR125743 from human 5-HT1D receptor expressed in HEKT cell membranes at 10 uM after 90 mins by scintillation counting method.
Assay [16] addresses T2, Sodium- and chloride-dependent GABA transporter 3 (Homo sapiens, UniProt P48066).
T2 sequence (P48066 whole entry): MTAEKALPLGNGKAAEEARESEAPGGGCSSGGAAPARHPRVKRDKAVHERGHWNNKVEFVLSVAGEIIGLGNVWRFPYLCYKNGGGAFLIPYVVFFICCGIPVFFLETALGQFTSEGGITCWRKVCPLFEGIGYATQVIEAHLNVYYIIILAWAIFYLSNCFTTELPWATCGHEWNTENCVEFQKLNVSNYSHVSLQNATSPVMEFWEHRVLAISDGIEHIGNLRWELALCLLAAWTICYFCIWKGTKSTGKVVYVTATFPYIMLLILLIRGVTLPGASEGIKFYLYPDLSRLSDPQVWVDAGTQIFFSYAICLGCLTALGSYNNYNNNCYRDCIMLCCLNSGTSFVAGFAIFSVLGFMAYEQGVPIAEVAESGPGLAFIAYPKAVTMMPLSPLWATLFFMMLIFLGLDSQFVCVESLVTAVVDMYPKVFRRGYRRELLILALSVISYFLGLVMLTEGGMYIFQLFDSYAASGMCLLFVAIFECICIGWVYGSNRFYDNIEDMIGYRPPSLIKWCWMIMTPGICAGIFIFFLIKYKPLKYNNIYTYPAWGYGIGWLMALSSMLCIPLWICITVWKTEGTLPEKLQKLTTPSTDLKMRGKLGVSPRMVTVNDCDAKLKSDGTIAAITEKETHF
The experiment in a line: Inhibition of human GAT3 expresses in tsA201 cells assessed as reduction in [3H]GABA uptake after 3 mins by scintillation counting method. Format: cell-based. The method in brief:
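Wild-type human GAT transiently expressed in tsA201 cells via pcDNA5/FRT and PolyFect. Uptake of 30 nM [3H]GABA was run for 3 min at 37 °C in HBSS/20 mM HEPES with 1 mM CaCl2 and 1 mM MgCl2, pH 7.4, across a range of test concentrations. Ice-cold washes were followed by scintillation counting. IC50 was obtained by sigmoidal variable-slope fitting, reported as mean pIC50 ± S.E.M.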

Assay [17] has as its target Histamine H1 receptor (Homo sapiens) (UniProt P35367). The experiment in a line: Displacement of [3H]pyrilamine from human histamine H1 receptor expressed in HEK cell membranes at 10 uM after 90 mins by scintillation counting method. For orientation: Displacement assays read how much labelled ligand stays bound in the presence of the test substance.

Each structure is given as a SMILES string. Activity calls are given as the source filed them. The calls are words filed in the database; no cut-off is given here.

T1 sequence (P48065 whole entry, looked up): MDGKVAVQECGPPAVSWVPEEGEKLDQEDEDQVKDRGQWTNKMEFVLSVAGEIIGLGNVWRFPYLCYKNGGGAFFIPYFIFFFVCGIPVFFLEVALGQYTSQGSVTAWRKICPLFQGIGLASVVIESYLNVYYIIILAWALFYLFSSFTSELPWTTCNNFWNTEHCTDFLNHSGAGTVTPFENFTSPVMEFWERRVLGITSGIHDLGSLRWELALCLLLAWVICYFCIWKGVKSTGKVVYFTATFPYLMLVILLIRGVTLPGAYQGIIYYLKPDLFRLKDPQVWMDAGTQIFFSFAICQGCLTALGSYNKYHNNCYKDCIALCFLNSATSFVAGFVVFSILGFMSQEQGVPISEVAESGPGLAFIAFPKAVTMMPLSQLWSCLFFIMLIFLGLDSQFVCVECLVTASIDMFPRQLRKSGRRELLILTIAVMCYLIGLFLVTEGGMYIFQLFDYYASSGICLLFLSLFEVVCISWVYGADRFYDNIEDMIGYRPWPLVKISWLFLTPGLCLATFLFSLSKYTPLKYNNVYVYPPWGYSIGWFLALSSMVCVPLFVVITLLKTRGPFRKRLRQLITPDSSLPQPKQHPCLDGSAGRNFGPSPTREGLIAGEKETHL
Chain of Sodium- and chloride-dependent betaine transporter (Homo sapiens, UniProt P48065, V337I) (P48065 whole entry V337I): as the sequence (P48065 whole entry, looked up) above, with V337I counted along it
Chain of Sodium- and chloride-dependent betaine transporter (Homo sapiens, UniProt P48065, I340V) (P48065 whole entry I340V): as the sequence (P48065 whole entry, looked up) above, with I340V counted along it
Chain of Sodium- and chloride-dependent betaine transporter (Homo sapiens, UniProt P48065, F295Y) (P48065 whole entry F295Y): as the sequence (P48065 whole entry, looked up) above, with F295Y counted along it
Chain of Sodium- and chloride-dependent betaine transporter (Homo sapiens, UniProt P48065, S381A) (P48065 whole entry S381A): as the sequence (P48065 whole entry, looked up) above, with S381A counted along it
Chain of Sodium- and chloride-dependent betaine transporter (Homo sapiens, UniProt P48065, I386M) (P48065 whole entry I386M): as the sequence (P48065 whole entry, looked up) above, with I386M counted along it
Chain of Sodium- and chloride-dependent betaine transporter (Homo sapiens, UniProt P48065, Q378P) (P48065 whole entry Q378P): as the sequence (P48065 whole entry, looked up) above, with Q378P counted along it
Chain of Sodium- and chloride-dependent betaine transporter (Homo sapiens, UniProt P48065, F324C) (P48065 whole entry F324C): as the sequence (P48065 whole entry, looked up) above, with F324C counted along it
Chain of Sodium- and chloride-dependent betaine transporter (Homo sapiens, UniProt P48065, A328G) (P48065 whole entry A328G): as the sequence (P48065 whole entry, looked up) above, with A328G counted along it
Chain of Sodium- and chloride-dependent betaine transporter (Homo sapiens, UniProt P48065, K310N) (P48065 whole entry K310N): as the sequence (P48065 whole entry, looked up) above, with K310N counted along it
Chain of 5-hydroxytryptamine receptor 1D (Homo sapiens) (P28221 whole entry): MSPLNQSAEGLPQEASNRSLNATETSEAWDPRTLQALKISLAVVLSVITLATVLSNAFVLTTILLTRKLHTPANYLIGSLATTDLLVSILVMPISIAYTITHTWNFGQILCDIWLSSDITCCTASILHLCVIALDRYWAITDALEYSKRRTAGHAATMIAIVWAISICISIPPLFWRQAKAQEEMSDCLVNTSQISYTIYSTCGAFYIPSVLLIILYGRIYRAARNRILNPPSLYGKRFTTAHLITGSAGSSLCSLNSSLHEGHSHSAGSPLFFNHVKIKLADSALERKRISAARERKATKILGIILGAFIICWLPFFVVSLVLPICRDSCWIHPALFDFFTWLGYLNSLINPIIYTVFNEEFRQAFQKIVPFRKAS
Chain of Sodium- and chloride-dependent betaine transporter (Homo sapiens, UniProt P48065, A321M) (P48065 whole entry A321M): as the sequence (P48065 whole entry, looked up) above, with A321M counted along it
Chain of Sodium- and chloride-dependent betaine transporter (Homo sapiens, UniProt P48065, S345A) (P48065 whole entry S345A): as the sequence (P48065 whole entry, looked up) above, with S345A counted along it
Chain of Sodium- and chloride-dependent betaine transporter (Homo sapiens, UniProt P48065, Q346Y) (P48065 whole entry Q346Y): as the sequence (P48065 whole entry, looked up) above, with Q346Y counted along it
Chain of Histamine H1 receptor (Homo sapiens) (P35367 whole entry): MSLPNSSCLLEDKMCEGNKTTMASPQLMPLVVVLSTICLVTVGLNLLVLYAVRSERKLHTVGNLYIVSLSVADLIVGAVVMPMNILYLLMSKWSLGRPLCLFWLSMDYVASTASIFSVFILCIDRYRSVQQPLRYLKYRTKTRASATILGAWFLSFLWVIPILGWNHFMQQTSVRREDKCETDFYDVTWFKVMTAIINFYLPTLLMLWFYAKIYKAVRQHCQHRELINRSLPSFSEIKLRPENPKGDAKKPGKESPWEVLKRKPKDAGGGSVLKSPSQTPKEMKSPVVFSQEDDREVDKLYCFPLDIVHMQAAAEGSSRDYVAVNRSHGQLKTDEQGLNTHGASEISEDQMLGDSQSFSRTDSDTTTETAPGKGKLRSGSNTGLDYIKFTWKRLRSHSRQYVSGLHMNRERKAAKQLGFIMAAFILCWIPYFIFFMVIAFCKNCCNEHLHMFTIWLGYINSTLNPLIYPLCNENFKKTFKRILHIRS

Usually pIC50 stands for −log10 of the IC50, conventionally taken in molar units. Turning to `O=C(NC1CCN(Cc2ccccc2)CC1)c1ccc(Cl)cc1Cl`, the IC50 in assay [1] was 58 µM; in assay [2], 21 µM; in assay [3], 13 µM; in assay [4], 14 µM; in assay [5] (read-out: IC50), 5 µM; in assay [5] (read-out: pIC50 (converted)) it was 4.07 µM. Further, the IC50 in assay [6] was 14 µM; in assay [7] (read-out: IC50) it was 6 µM; in assay [7] (read-out: pIC50 (converted)), 4.9 µM; in [8] it was 7 µM; in [9], 6 µM; in assay [10] it was 10 µM. Further, the IC50 in [11] was 7 µM; in [12], 2 µM; in assay [13], 5 µM; in assay [14] (read-out: IC50), 8 µM; in assay [14] (read-out: pIC50 (converted)) it was 5.89 µM; in [16] it was above 100 µM. Further, the pIC50 is given as 4.6 in assay [1] and 5.79 in assay [12]. Moreover, the inhibition entry in [15] and in [17] was “Active” each time.
As to `O=C(NC1CCN(Cc2ccccc2)CC1)c1ccc(Cl)nc1Cl`, in assay [16] (read-out: IC50), the IC50 is above 1000 µM.

The values above are taken from ChEMBL document CHEMBL4028872, “Structure-Activity Relationship, Pharmacological Characterization, and Molecular Modeling of Noncompetitive Inhibitors of the Betaine/γ-Aminobutyric Acid Transporter 1 (BGT1)” (J Med Chem, 2017).
